Test results: ChEMBL document CHEMBL4823296, “NMR-Guided Design of Potent and Selective EphA4 Agonistic Ligands” (J Med Chem, 2021)
Values after ≈ are worked out from the molar mass of the structure shown. Active and inactive are the calls of the source. The calls are words filed in the database; no cut-off is given here. Non-standard residues stand in square brackets, D forms with d. Residues, ends and D or L forms follow the SMILES beside them. *: point of attachment. Phe(4-(2-MeO-Ph)) = COc1ccccc1-c1ccc(C[C@H](N)C(=O)O)cc1; Cyclohexanoyl(1S,3S-3-NH2) = N[C@H]1CCC[C@H](C(=O)*)C1; Trp(6-OMe) = COc1ccc2c(C[C@H](N)C(=O)O)c[nH]c2c1; Trp(5-OH) = N[C@@H](Cc1c[nH]c2ccc(O)cc12)C(=O)O; NHPh(4-CH2-morpholino) = c1cc(N*)ccc1CN1CCOCC1; NH(4-morpholinophenyl) = c1cc(N2CCOCC2)ccc1N*; Trp(7-aza) = N[C@@H](Cc1c[nH]c2ncccc12)C(=O)O; Bip = N[C@@H](Cc1ccc(-c2ccccc2)cc1)C(=O)O; hArg = N=C(N)NCCCC[C@H](N)C(=O)O; X4 = COc1cc(CN*)cc(OC)c1; GABA = NCCCC(=O)O; X1 = Oc1ccccc1CN*; X2 = Oc1ccccc1N*; X3 = Oc1cccnc1N*

Tests used:
Ephrin type-A receptor 2 = Ephrin type-A receptor 2 (Homo sapiens, UniProt P29317); test: Binding affinity to N-terminal His tagged EphA2 LBD (27 to 200 residues) (unknown origin) expressed in Origami (DE3) cells by isothermal titration calorimetry
[1] = Aqueous solubility of compound; assay type: physicochemical; settings: buffer
Neuron [2] = test: Cytoprotective activity against patient derived induced astrocyte-mediated B6-Cg-Tg(Hlxb9-GFP)1Tmj/J (Hb9-GFP) mouse motor neuron death at 100 uM measured after 3 days by imaging method; assay type: functional, tissue-based; settings: time 3.0 day
How it was run: (§1)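 Patient fibroblast-derived NPCs differentiated 5 days into induced astrocytes (DMEM, 10% FBS, 0.2% N2), seeded 10,000 per well; 24 h later GFP+ (HB9 promoter) motor neurons sorted from mouse embryoid bodies added at 10,000 per well together with compound. Imaged up to 3 days; neurons with neurites >50 μm counted alive, normalized to healthy-control survival; at least 2 independent experiments.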

Ephrin type-A receptor 4 [3] = target: T1, Ephrin type-A receptor 4 (Homo sapiens, UniProt P54764); test: Binding affinity to N-terminal His tagged EphA4 LBD (unknown origin) (29 to 209 residues) expressed in Rosetta-Gami B(DE3) cells by isothermal titration calorimetry
Ephrin type-A receptor 4 [4] = target: T1, Ephrin type-A receptor 4
Ephrin type-A receptor 4 [5] = target: T1, Ephrin type-A receptor 4; remark: listed apart in the source
Ephrin type-A receptor 4 [6] = target: T1, Ephrin type-A receptor 4; test: Displacement of EphrinA5 from N-terminal His tagged EphA4 LBD (unknown origin) (29 to 209 residues) expressed in Rosetta-Gami B(DE3) cells by 2D-[13C-1H] HSQC NMR spectroscopy; assay type: cell-based; settings: filed as agonist
[7] = target: Ephrin type-A receptor 4 (Mus musculus) (UniProt Q03137); test: Agonist activity at EphA4 in B6-Cg-Tg(Hlxb9-GFP)1Tmj/J (Hb9-GFP) mouse primary spinal cord motor neuron cells assessed as protein phosphorylation at […] residues at 1 to 10 uM incubated for 30 mins by Western blotting analysis; settings: filed as agonist, dose 1-10 µM
How it was run: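 Hb9-GFP mouse motor neurons from P0–2 spinal cords (papain/DNase I dissociation, OptiPrep purification), plated on poly-D-lysine/laminin in Neurobasal/B27, then 5% horse serum plus CNTF; at 2 DIV treated 30 min at 37°C, 5% CO2/10% O2, at 1 or 10 μM; 0.1% DMSO, pre-clustered Fc and ephrinA1-Fc (2 μg/mL) controls. Lysates immunoprecipitated with anti-EphA4, blotted for phosphotyrosine, reprobed for EphA4; pEphA4/total EphA4 band density ratio; SEM, each experiment repeated 3 times.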

[8] = target: Ephrin type-A receptor 4 (Mus musculus) (UniProt Q03137); test: Agonist activity at EphA4 in B6-Cg-Tg(Hlxb9-GFP)1Tmj/J (Hb9-GFP) mouse spinal cord motor neurons assessed as induction of growth cone collapse at 1 to 10 uM by rhodamine-coupled phalloidin dye based inverted fluorescent microscopic method; settings: filed as agonist, dose 1-10 µM
How it was run: (§2)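 Primary Hb9-GFP mouse spinal cord motor neurons at 2 DIV treated as in receptor activation assay (30 min, 37°C), 1 or 10 μM, alone or with pre-clustered ephrinA1-Fc (2 μg/mL); 0.1% DMSO negative control. Fixed in 2% paraformaldehyde, F-actin stained with rhodamine-phalloidin, ChAT immunolabelled; 20× fluorescence imaging, percent collapsed growth cones, 100 images per group; SEM, n=4–6 coverslips.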

[9] = target: Ephrin type-A receptor 4 (Mus musculus) (UniProt Q03137); test: Agonist activity at EphA4 in B6-Cg-Tg(Hlxb9-GFP)1Tmj/J (Hb9-GFP) mouse spinal cord motor neurons assessed as induction of growth cone collapse at 1 to 10 uM in presence of ephrin A1-Fc by rhodamine-coupled phalloidin dye based inverted fluorescent microscopic method; settings: filed as agonist, dose 1-10 µM; how it was run: as §2
Neuron [10] = test: Cytoprotective activity against patient derived induced astrocyte-mediated B6-Cg-Tg(Hlxb9-GFP)1Tmj/J (Hb9-GFP) mouse motor neuron death at 10 uM measured after 3 days by imaging method; assay type: functional, tissue-based; settings: time 3.0 day; how it was run: as §1

T1 sequence (P54764 whole entry, the tested form may be a part): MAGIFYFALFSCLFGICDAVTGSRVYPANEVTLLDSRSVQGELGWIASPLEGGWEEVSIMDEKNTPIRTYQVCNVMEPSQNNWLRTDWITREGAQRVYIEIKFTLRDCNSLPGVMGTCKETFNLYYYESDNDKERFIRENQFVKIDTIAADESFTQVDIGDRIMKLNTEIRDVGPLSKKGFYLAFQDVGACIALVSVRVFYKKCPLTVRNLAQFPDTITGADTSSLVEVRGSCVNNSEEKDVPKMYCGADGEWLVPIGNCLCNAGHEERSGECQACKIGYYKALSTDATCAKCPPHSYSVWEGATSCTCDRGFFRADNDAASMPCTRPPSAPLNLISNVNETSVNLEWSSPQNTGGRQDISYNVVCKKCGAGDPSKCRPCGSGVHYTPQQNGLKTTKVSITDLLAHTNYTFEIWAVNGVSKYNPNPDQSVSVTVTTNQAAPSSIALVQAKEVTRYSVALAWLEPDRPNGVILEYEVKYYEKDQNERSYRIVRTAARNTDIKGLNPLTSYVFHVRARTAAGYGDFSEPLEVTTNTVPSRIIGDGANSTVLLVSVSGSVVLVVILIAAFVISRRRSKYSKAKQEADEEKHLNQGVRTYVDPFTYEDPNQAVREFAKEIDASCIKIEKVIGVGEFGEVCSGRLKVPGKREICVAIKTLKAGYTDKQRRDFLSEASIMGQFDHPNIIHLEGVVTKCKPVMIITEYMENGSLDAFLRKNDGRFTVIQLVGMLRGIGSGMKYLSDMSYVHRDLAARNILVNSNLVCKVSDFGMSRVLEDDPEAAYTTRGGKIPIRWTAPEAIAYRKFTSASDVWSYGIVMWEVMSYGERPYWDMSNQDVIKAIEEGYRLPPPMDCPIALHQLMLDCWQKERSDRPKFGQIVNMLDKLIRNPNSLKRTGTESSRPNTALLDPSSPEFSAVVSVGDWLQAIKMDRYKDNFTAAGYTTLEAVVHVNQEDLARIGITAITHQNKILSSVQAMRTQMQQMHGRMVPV
Chain of Ephrin type-A receptor 2 (P29317 whole entry, the tested form may be a part): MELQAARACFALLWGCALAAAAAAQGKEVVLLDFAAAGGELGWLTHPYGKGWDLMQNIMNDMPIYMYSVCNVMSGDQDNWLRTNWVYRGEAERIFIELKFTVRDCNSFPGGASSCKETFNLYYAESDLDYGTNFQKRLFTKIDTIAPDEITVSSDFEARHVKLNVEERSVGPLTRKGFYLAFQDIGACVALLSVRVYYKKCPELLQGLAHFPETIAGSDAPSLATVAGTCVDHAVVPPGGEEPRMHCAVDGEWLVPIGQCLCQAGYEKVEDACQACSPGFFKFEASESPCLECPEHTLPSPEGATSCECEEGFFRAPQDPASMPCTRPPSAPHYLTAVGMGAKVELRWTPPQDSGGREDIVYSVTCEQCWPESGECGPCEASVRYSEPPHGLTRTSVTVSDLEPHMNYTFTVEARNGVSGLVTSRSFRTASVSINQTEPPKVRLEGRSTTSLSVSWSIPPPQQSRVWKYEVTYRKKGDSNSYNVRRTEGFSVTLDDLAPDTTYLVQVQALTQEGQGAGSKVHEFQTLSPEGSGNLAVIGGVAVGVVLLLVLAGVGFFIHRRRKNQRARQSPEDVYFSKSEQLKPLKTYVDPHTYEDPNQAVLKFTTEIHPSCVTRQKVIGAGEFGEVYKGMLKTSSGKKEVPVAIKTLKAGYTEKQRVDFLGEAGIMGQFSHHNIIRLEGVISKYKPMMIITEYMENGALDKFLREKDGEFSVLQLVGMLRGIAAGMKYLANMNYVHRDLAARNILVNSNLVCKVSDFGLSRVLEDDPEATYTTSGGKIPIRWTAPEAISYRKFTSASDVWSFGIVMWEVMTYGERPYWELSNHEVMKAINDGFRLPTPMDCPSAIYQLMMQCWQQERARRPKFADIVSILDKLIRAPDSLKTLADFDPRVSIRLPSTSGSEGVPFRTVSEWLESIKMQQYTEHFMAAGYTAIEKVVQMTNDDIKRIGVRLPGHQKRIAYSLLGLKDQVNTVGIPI
Chain of Ephrin type-A receptor 4 (Mus musculus) (Q03137 whole entry): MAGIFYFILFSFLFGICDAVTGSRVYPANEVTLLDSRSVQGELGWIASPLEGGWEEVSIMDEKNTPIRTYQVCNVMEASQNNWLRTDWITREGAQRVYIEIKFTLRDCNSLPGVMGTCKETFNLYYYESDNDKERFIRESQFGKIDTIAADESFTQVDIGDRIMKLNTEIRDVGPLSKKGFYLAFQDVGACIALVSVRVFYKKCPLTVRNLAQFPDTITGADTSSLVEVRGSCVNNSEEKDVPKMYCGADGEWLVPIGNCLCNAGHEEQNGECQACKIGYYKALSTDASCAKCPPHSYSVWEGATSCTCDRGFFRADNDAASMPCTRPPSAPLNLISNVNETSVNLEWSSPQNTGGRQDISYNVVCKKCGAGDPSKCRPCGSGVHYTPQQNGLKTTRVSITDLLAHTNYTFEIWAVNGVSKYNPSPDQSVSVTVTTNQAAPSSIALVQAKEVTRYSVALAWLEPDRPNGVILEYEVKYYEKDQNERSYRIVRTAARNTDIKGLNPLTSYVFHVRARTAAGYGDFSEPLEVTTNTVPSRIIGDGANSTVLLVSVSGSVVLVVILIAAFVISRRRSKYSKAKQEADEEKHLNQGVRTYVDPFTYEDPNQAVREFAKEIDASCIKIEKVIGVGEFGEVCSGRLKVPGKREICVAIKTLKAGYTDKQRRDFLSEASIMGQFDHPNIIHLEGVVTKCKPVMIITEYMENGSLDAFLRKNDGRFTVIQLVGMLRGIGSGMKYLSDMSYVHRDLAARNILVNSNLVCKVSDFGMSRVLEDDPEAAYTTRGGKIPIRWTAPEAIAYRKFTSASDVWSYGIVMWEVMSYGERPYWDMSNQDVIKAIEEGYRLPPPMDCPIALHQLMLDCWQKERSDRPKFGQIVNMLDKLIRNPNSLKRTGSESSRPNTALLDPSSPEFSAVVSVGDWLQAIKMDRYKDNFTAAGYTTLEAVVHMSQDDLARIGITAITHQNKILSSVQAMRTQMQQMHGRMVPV

Structure (SMILES)	deltaH (Ephrin type-A receptor 4 [4]) [kcal/mol]	-TdeltaS (Ephrin type-A receptor 4 [5]) [kcal/mol]	Kd (Ephrin type-A receptor 4 [3]) [nM]	other results
COc1ccc2[nH]cc(CCNC(=O)[C@H](Cc3ccncc3)NC(=O)[C@H](Cc3ccc(Cl)cc3)NC(=O)[C@H](Cc3c[nH]c4ccc(O)cc34)NC(=O)CCCN)c2c1	–	–	–	Kd (Ephrin type-A receptor 2): Not Active; solubility ([1]; read-out: solubility): 0.1 mM (≈ 0.0807 mg/mL); Activity (Neuron [2]): Active
COc1ccc2c(C[C@H](NC(=O)CCCN)C(=O)N[C@@H](Cc3ccc(-c4ccccc4)cc3)C(=O)N[C@@H](CCCCNC(=N)N)C(N)=O)c[nH]c2c1 (H-[GABA][Trp(6-OMe)][Bip][hArg]-NH2)	-10.5	2.84	2460	–
C[C@H](N)C(=O)N[C@@H](Cc1c[nH]c2ccccc12)C(=O)N[C@@H](Cc1ccc(-c2ccccc2)cc1)C(=O)N[C@@H](CCCCNC(=N)N)C(N)=O (HELM PEPTIDE1{A.W.[O=C([C@H](Cc1ccc(-c2ccccc2)cc1)N[*:1])[*:2]].[N=C(N)NCCCC[C@H](N[*:1])C(=O)[*:2]].[am]}$$$$V2.0)	-9.54	2.01	3020	–
N=C(N)NCCCC[C@H](NC(=O)[C@H](Cc1ccc(-c2ccccc2)cc1)NC(=O)[C@H](Cc1c[nH]c2ccccc12)NC(=O)CCN)C(N)=O (HELM PEPTIDE1{[bAla].W.[O=C([C@H](Cc1ccc(-c2ccccc2)cc1)N[*:1])[*:2]].[N=C(N)NCCCC[C@H](N[*:1])C(=O)[*:2]].[am]}$$$$V2.0)	-11.5	3.77	2130	–
N=C(N)NCCCC[C@H](NC(=O)[C@H](Cc1ccc(-c2ccccc2)cc1)NC(=O)[C@H](Cc1c[nH]c2ccc(O)cc12)NC(=O)[C@H]1CCC[C@H](N)C1)C(=O)NCC(=O)Nc1ccc(N2CCOCC2)cc1 ({Cyclohexanoyl(1S,3S-3-NH2)}-[Trp(5-OH)][Bip][hArg]G-{NH(4-morpholinophenyl)})	–	–	113	solubility [1]: > 50 mM; Activity (Ephrin type-A receptor 4 [6]): Active; Activity [7]: Active; Activity [8]: Active; Activity [9]: Active; Activity (Neuron [10]): Active
N=C(N)NCCCC[C@H](NC(=O)[C@H](Cc1ccc(-c2ccccc2)cc1)NC(=O)[C@H](Cc1c[nH]c2ccc(O)cc12)NC(=O)[C@H]1CCC[C@H](N)C1)C(=O)NCC(=O)Nc1ccc(CN2CCOCC2)cc1 ({Cyclohexanoyl(1S,3S-3-NH2)}-[Trp(5-OH)][Bip][hArg]G-{NHPh(4-CH2-morpholino)})	–	–	144	Kd (Ephrin type-A receptor 2): Not Active; solubility [1]: > 50 mM
COc1ccccc1-c1ccc(C[C@H](NC(=O)[C@H](Cc2c[nH]c3ccc(O)cc23)NC(=O)[C@H]2CCC[C@H](N)C2)C(=O)N[C@@H](CCCCNC(=N)N)C(=O)NCC(=O)Nc2ccc(N3CCOCC3)cc2)cc1 ({Cyclohexanoyl(1S,3S-3-NH2)}-[Trp(5-OH)][Phe(4-(2-MeO-Ph))][hArg]G-{NH(4-morpholinophenyl)})	–	–	106	Kd (Ephrin type-A receptor 2): Not Active; solubility [1]: > 50 mM
COc1ccccc1-c1ccc(C[C@H](NC(=O)[C@H](Cc2c[nH]c3ccc(O)cc23)NC(=O)[C@H]2CCC[C@H](N)C2)C(=O)N[C@@H](CCCCNC(=N)N)C(=O)NCC(=O)Nc2ccc(CN3CCOCC3)cc2)cc1 ({Cyclohexanoyl(1S,3S-3-NH2)}-[Trp(5-OH)][Phe(4-(2-MeO-Ph))][hArg]G-{NHPh(4-CH2-morpholino)})	–	–	77	Kd (Ephrin type-A receptor 2): Not Active; solubility [1]: > 50 mM

More lines, main results first:

deltaH (Ephrin type-A receptor 4 [4]) [kcal/mol]	-TdeltaS (Ephrin type-A receptor 4 [5]) [kcal/mol]	Structure (SMILES)	Kd (Ephrin type-A receptor 4 [3]) [nM]	other results
-12	3	N=C(N)NCCCC[C@H](NC(=O)[C@H](Cc1ccc(-c2ccccc2)cc1)NC(=O)[C@H](Cc1c[nH]c2ccc(O)cc12)NC(=O)CCCN)C(=O)NCC(=O)NCc1ccccc1O (H-[GABA][Trp(5-OH)][Bip][hArg]G-X1)	258	–
-12	2.88	N=C(N)NCCCC[C@H](NC(=O)[C@H](Cc1ccc(-c2ccccc2)cc1)NC(=O)[C@H](Cc1c[nH]c2ccc(O)cc12)NC(=O)CCCN)C(=O)NCC(=O)Nc1ccccc1O (H-[GABA][Trp(5-OH)][Bip][hArg]G-X2)	191	–
-9.48	0.86	N=C(N)NCCCC[C@H](NC(=O)[C@H](Cc1ccc(-c2ccccc2)cc1)NC(=O)[C@H](Cc1c[nH]c2ccc(O)cc12)NC(=O)CCCN)C(=O)NCC(=O)Nc1ncccc1O (H-[GABA][Trp(5-OH)][Bip][hArg]G-X3)	488	–
-11.3	2.39	COc1cc(CNC(=O)CNC(=O)[C@H](CCCCNC(=N)N)NC(=O)[C@H](Cc2ccc(-c3ccccc3)cc2)NC(=O)[C@H](Cc2c[nH]c3ccc(O)cc23)NC(=O)CCCN)cc(OC)c1 (H-[GABA][Trp(5-OH)][Bip][hArg]G-X4)	307	–
-11.2	1.63	N=C(N)NCCCC[C@H](NC(=O)[C@H](Cc1ccc(-c2ccccc2)cc1)NC(=O)[C@H](Cc1c[nH]c2ccc(O)cc12)NC(=O)CCCN)C(=O)NCC(=O)Nc1ccc(N2CCOCC2)cc1 (H-[GABA][Trp(5-OH)][Bip][hArg]G-{NH(4-morpholinophenyl)})	94	–
-10.6	1.05	N=C(N)NCCCC[C@H](NC(=O)[C@H](Cc1ccc(-c2ccccc2)cc1)NC(=O)[C@H](Cc1c[nH]c2ccc(O)cc12)NC(=O)CCCN)C(=O)NCC(=O)Nc1ccc(CN2CCOCC2)cc1 (H-[GABA][Trp(5-OH)][Bip][hArg]G-{NHPh(4-CH2-morpholino)})	106	–
-7.27	0.74	N=C(N)NCCCC[C@H](NC(=O)[C@H](Cc1ccc(-c2ccccc2)cc1)NC(=O)[C@H](Cc1c[nH]c2ncccc12)NC(=O)CCCN)C(N)=O (H-[GABA][Trp(7-aza)][Bip][hArg]-NH2)	16300	–
